Source: ChEMBL document CHEMBL3351826, “Synthesis of pyrazolo[4,3-e][1,2,4]triazine sulfonamides, novel Sildenafil analogs with tyrosinase inhibitory activity” (Bioorg Med Chem, 2014)
≈ marks a conversion by molar mass, not a printed value. Calls of active or inactive are those of the source. The rule behind the calls is not given here.

How the values were obtained:
[1] = Inhibition of Leptosphaeria sacchari tyrosinase using L-DOPA as substrate incubated for 10 mins prior to substrate addition […] by spectrophotometry
[2] = test system: Leptosphaeria sacchari; experiment: Inhibition of Leptosphaeria sacchari tyrosinase using L-DOPA as substrate at 0.3 mg/ml incubated for 10 mins prior to substrate addition […] by spectrophotometry
[3] = test system: Leptosphaeria sacchari; experiment: Inhibition of Leptosphaeria sacchari tyrosinase using L-DOPA as substrate assessed as remaining activity at 0.3 mg/ml incubated for 10 mins prior to substrate addition […] by spectrophotometry
[4] = test system: Leptosphaeria sacchari; experiment: Inhibition of Leptosphaeria sacchari tyrosinase using L-DOPA as substrate at 1 mM incubated for 10 mins prior to substrate addition […] by spectrophotometry
[5] = test system: Leptosphaeria sacchari; experiment: Inhibition of Leptosphaeria sacchari tyrosinase using L-DOPA as substrate at 0.1 mM incubated for 10 mins prior to substrate addition […] by spectrophotometry
[6] = organism: Oryctolagus cuniculus; experiment: Inhibition of rabbit platelet PDE5A using [3H]cGMP as substrate at 1 uM after 30 mins by scintillation proximity assay
Summary of the method: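 PDE5A isolated from rabbit platelets; tritium scintillation proximity assay in 50 mM Tris-HCl pH 7.5 with 8.3 mM MgCl2 and 1.7 mM EGTA. Compounds tested at 1 µM from DMSO stock, final DMSO <1%. Enzyme limited to ≤15% substrate hydrolysis. Duplicates. % inhibition = [1 − (CPM sample − blank)/(CPM water control − blank)] × 100.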

| Structure (SMILES) | IC50 [1] | inhibition [2] | Activity [3] | inhibition [4] | inhibition [5] | inhibition [6] |
| --- | --- | --- | --- | --- | --- | --- |
| CCOc1ccc(S(=O)(=O)NCCO)cc1-c1nnc2c(n1)c(C)nn2C | 100 µg/mL (≈ 255 µM) | 39.5% | 60.5% | – | – | – |
| c1nnc2[nH]ncc2n1 | – | – | – | Active | 48% | – |
| CCOc1ccc(S(=O)(=O)N2CCNCC2)cc1-c1nnc2c(n1)c(C)nn2C | 80 µg/mL (≈ 192 µM) | 70.5% | 29.5% | – | – | 26.5% |
| CCOc1ccc(S(=O)(=O)N2CCN(S(=O)(=O)c3ccc(OCC)c(-c4nnc5c(n4)c(C)nn5C)c3)CC2)cc1-c1nnc2c(n1)c(C)nn2C | – | – | – | – | – | 11.4% |
| CCOc1ccc(S(=O)(=O)N2CCN(C)CC2)cc1-c1nnc2nn(C)c(C)c2n1 | 140 µg/mL (≈ 324 µM) | 54.8% | 45.2% | – | – | 0% |
| CCCc1nn(C)c2nnc(-c3cc(S(=O)(=O)N4CCN(C)CC4)ccc3OCC)nc12 | 120 µg/mL (≈ 261 µM) | 57.1% | 42.9% | – | – | 5.8% |
| CCOc1ccc(S(=O)(=O)N2CCCC2)cc1-c1nnc2c(n1)c(C)nn2C | 90 µg/mL (≈ 224 µM) | 60.4% | 39.6% | – | – | 24.1% |
| CCOc1ccc(S(=O)(=O)NCCN2CCOCC2)cc1-c1nnc2c(n1)c(C)nn2C | 150 µg/mL (≈ 325 µM) | 62.1% | 37.9% | – | – | 13.3% |
| CCOc1ccc(S(=O)(=O)N2CCCCC2)cc1-c1nnc2c(n1)c(C)nn2C | 120 µg/mL (≈ 288 µM) | 59.8% | 40.2% | – | – | 29.5% |
| CCOc1ccc(S(=O)(=O)N2CCCN(S(=O)(=O)c3ccc(OCC)c(-c4nnc5c(n4)c(C)nn5C)c3)CC2)cc1-c1nnc2c(n1)c(C)nn2C | – | – | – | – | – | 26.7% |
| CCOc1ccc(S(=O)(=O)NCCNS(=O)(=O)c2ccc(OCC)c(-c3nnc4c(n3)c(C)nn4C)c2)cc1-c1nnc2c(n1)c(C)nn2C | 900 µg/mL (≈ 1250 µM) | 79.7% | 20.2% | – | – | 28.1% |
| CCOc1ccc(S(=O)(=O)NCCN)cc1-c1nnc2c(n1)c(C)nn2C | 70 µg/mL (≈ 179 µM) | 96.3% | 3.7% | – | – | 0% |
| CCCc1nn(C)c2c(=O)[nH]c(-c3cc(S(=O)(=O)N4CCN(C)CC4)ccc3OCC)nc12 | – | – | – | – | – | 98.9% |
| CCOc1ccc(S(=O)(=O)N2CCN(C)CC2)cc1-c1nnc2c(n1)c(C)nn2C | 110 µg/mL (≈ 255 µM) | 58.8% | 41.2% | – | – | 6% |
| CCOc1ccc(S(=O)(=O)N2CCCNCC2)cc1-c1nnc2c(n1)c(C)nn2C | 100 µg/mL (≈ 232 µM) | 62.1% | 33.5% | – | – | 0.6% |
| CCOc1ccc(S(=O)(=O)N2CCOCC2)cc1-c1nnc2c(n1)c(C)nn2C | 150 µg/mL (≈ 358 µM) | 51.4% | 48.6% | – | – | 0% |
| CCOc1ccc(S(=O)(=O)N(CC)CC)cc1-c1nnc2c(n1)c(C)nn2C | 120 µg/mL (≈ 297 µM) | 68.3% | 31.7% | – | – | 16.4% |
